Test results published in ChEMBL document CHEMBL2346548, “Design, synthesis, and structure-activity relationship studies of tryptanthrins as antitubercular agents” (J Nat Prod, 2013).
≈ marks a conversion by molar mass, not a printed value.

test system: not listed separately; assay: Solubility in simulated intestinal fluid at pH 7.6 by HPLC method; assay type: physicochemical; settings: not given
How it was run: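 Simulated intestinal fluid medium; each analogue 200 μM final in 2% DMSO, shaken 24 h at room temperature, then HPLC with photodiode array read at 230 nm; duplicate, means given.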

Row | SMILES | solubility [µM]
1 | O=C1c2ccc(Cl)cc2-n2c1nc1ccccc1c2=O | 20.3 (≈ 5.74 µg/mL)
2 | O=C1c2cc(Cl)ccc2-n2c1nc1ncccc1c2=O | 18.9 (≈ 5.36 µg/mL)
3 | O=C1c2cc(Br)ccc2-n2c1nc1ccncc1c2=O | 34.4 (≈ 11.3 µg/mL)

test system: Mycobacterium tuberculosis; assay: Antitubercular activity against Mycobacterium tuberculosis H37Rv incubated at 37 degC for 14 days in presence of 40% human serum by microplate alamar blue assay; assay type: functional; settings: 336 h
How it was run: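 This is the MABA run in 7H9 broth containing 40% human serum. Compounds were 2-fold serially diluted, and wells were inoculated with H37Rv at 2 × 10⁵ CFU/mL. Incubation was at 37 °C for 14 days, then Alamar Blue was added. MIC was the lowest concentration preventing the blue-to-pink colour change.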

Row | SMILES | MIC [µg/mL]
4 | O=C1c2ccc(Cl)cc2-n2c1nc1ccccc1c2=O | 0.5
5 | O=C1c2cc(Cl)ccc2-n2c1nc1ncccc1c2=O | 0.125
6 | O=C1c2cc(Br)ccc2-n2c1nc1ccncc1c2=O | 0.5

test system: not listed separately; assay: Distribution coefficient, log D of the compound between n-octanol and PBS buffer at pH 7.4 incubated for 1 hr by shake flask method; assay type: physicochemical; settings: not given
How it was run: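 Partition between n-octanol and PBS pH 7.4 after 1 h shaking at room temperature; phases analysed by HPLC with photodiode detection; logD = log10 of organic/aqueous amount.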

Row | SMILES | logD at 1 h
7 | O=C1c2ccc(Cl)cc2-n2c1nc1ccccc1c2=O | 2.45
8 | O=C1c2cc(Cl)ccc2-n2c1nc1ncccc1c2=O | 1.77
9 | O=C1c2cc(Br)ccc2-n2c1nc1ccncc1c2=O | 1.6

test system: not listed separately; assay: Aqueous solubility in PBS buffer at pH 7.4 by HPLC method; assay type: physicochemical; settings: PBS buffer, read-out: solubility
How it was run: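 Compound at 200 μM final in 2% DMSO in PBS pH 7.4, shaken 24 h at room temperature; quantified by HPLC with photodiode array detection at 230 nm; duplicate, mean reported.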

Row | SMILES | solubility [µM]
10 | O=C1c2cc(Cl)ccc2-n2c1nc1ncccc1c2=O | 8 (≈ 2.27 µg/mL)
11 | O=C1c2cc(Br)ccc2-n2c1nc1ccncc1c2=O | 35.4 (≈ 11.6 µg/mL)

test system: not listed separately; assay: Protein binding in human plasma at 10 uM incubated for 8 hrs at 37 degC by equilibrium dialysis method; assay type: ADME, cell-free; settings: read-out: PPB (converted)
How it was run: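 Equilibrium dialysis: 10 μM compound in 1% DMSO in human plasma vs 0.05 M phosphate buffer pH 7.5 across 12–14 K cutoff membrane, at least 8 h at 37 °C; HPLC-photodiode detection at 230 nm; duplicate means.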

Row | SMILES | fraction unbound at 8 h, 10 µM
12 | O=C1c2ccc(Cl)cc2-n2c1nc1ccccc1c2=O | 0.01
13 | O=C1c2cc(Cl)ccc2-n2c1nc1ncccc1c2=O | 0.051

test system: not listed separately; assay: Permeability across apical to basolateral side in human Caco2 cells incubated for 1 hr at 37 degC by HPLC-MS/MS method; assay type: ADME, cell-based; settings: Caco-2
How it was run: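 TC7 (Caco-2 subclone) monolayer; 10 μM compound in 1% DMSO in HBSS-MES pH 6.5 on apical donor side, basolateral receiver pH 7.4; shaken 1 h at 37 °C; receiver sampled, HPLC-MS/MS; duplicate means.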

Row | SMILES | Papp A→B at 1 h [×10⁻⁶ cm/s]
14 | O=C1c2ccc(Cl)cc2-n2c1nc1ccccc1c2=O | 0.4
15 | O=C1c2cc(Cl)ccc2-n2c1nc1ncccc1c2=O | 73.8

target: CYP2C9 (Homo sapiens, UniProt P11712); assay: Inhibition of human recombinant CYP2C9 at 10 uM incubated for 80 mins at 37 degC using 7-methoxy-4-trifluoromethylcoumarin substrate; assay type: ADME; settings: recombinant CYP2C9, probe 7-methoxy-4-trifluoromethylcoumarin
Sequence (P11712 whole entry): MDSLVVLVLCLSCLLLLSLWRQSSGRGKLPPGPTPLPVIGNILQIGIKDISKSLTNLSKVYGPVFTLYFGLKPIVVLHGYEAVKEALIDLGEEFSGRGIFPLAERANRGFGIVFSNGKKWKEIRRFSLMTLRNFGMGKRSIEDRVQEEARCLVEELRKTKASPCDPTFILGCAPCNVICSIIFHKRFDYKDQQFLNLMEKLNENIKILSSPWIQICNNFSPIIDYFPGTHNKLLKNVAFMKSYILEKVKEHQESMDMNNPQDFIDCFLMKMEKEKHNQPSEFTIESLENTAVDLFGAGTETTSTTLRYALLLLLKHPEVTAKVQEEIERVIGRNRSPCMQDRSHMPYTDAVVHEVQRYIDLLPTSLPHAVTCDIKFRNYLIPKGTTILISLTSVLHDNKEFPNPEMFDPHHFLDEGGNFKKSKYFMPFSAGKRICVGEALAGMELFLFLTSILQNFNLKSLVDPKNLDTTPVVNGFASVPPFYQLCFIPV

Row | SMILES | inhibition at 80 min, 10 µM [%]
16 | O=C1c2ccc(Cl)cc2-n2c1nc1ccccc1c2=O | 25
17 | O=C1c2cc(Cl)ccc2-n2c1nc1ncccc1c2=O | 54
18 | O=C1c2cc(Br)ccc2-n2c1nc1ccncc1c2=O | 10

test system: not listed separately; assay: Solubility in simulated gastric fluid at pH 1.5 by HPLC method; assay type: physicochemical; settings: not given
How it was run: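 Compound at 200 μM final in 2% DMSO in simulated gastric fluid, shaken 24 h at room temperature; HPLC-photodiode array detection at 230 nm; duplicate means.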

Row | SMILES | solubility [µM]
19 | O=C1c2ccc(Cl)cc2-n2c1nc1ccccc1c2=O | 71.9 (≈ 20.3 µg/mL)
20 | O=C1c2cc(Cl)ccc2-n2c1nc1ncccc1c2=O | 6 (≈ 1.7 µg/mL)
21 | O=C1c2cc(Br)ccc2-n2c1nc1ccncc1c2=O | 45 (≈ 14.8 µg/mL)

target: CYP3A4 (Homo sapiens, UniProt P08684); assay: Inhibition of human recombinant CYP3A4 at 10 uM incubated for 30 mins at 37 degC using 7-benzyloxy-4-(trifluoromethyl)coumarin substrate; assay type: ADME; settings: recombinant CYP3A4, probe 7-benzyloxy-4-(trifluoromethyl)coumarin
Sequence (P08684 whole entry): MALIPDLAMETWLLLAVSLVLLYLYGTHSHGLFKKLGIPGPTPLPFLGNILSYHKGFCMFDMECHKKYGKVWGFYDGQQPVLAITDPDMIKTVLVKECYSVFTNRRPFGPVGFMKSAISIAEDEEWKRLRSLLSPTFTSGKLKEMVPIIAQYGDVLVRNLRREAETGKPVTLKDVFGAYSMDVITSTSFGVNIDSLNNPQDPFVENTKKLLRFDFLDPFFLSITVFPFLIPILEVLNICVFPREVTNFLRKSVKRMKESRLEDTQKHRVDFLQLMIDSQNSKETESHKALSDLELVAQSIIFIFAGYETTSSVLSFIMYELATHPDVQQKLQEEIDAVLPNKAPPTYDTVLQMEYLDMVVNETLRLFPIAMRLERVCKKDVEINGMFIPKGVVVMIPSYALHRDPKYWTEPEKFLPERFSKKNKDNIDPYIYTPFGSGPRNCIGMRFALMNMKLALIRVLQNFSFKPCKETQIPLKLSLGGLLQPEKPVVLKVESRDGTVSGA

Row | SMILES | inhibition at 0.5 h, 10 µM [%]
22 | O=C1c2ccc(Cl)cc2-n2c1nc1ccccc1c2=O | 7
23 | O=C1c2cc(Cl)ccc2-n2c1nc1ncccc1c2=O | 62
24 | O=C1c2cc(Br)ccc2-n2c1nc1ccncc1c2=O | 14

test system: Vero; assay: Cytotoxicity against african green monkey Vero cells; assay type: cell-based, Chlorocebus sabaeus; settings: Chlorocebus sabaeus, Vero; read-out: IC50

Row | SMILES | IC50 [µg/mL]
25 | O=C1c2ccc(Cl)cc2-n2c1nc1ccccc1c2=O | > 50
26 | O=C1c2cc(Cl)ccc2-n2c1nc1ncccc1c2=O | 5.4 (≈ 19 µM)
27 | O=C1c2cc(Br)ccc2-n2c1nc1ccncc1c2=O | > 50

test system: not listed separately; assay: Metabolic stability in human liver microsomes assessed as parent compound remaining at 1 uM incubated for 1 hr by HPLC-MS/MS method; assay type: ADME, Microsome; settings: read-out: Stability
How it was run: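 Pooled mixed-gender human liver microsomes (0.3 mg/mL protein), 1 μM compound with NADP-regenerating system in phosphate buffer pH 7.4, 1 h at 37 °C; parent measured at start and end by HPLC-MS/MS; duplicate means.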

Row | SMILES | remaining at 1 h, 1 µM [%]
28 | O=C1c2ccc(Cl)cc2-n2c1nc1ccccc1c2=O | 27
29 | O=C1c2cc(Cl)ccc2-n2c1nc1ncccc1c2=O | 96
30 | O=C1c2cc(Br)ccc2-n2c1nc1ccncc1c2=O | 96

test system: Mycobacterium tuberculosis; assay: Antitubercular activity against non-replicating Mycobacterium tuberculosis H37Rv incubated for 10 days by LORA method; assay type: functional; settings: 240 h
How it was run: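 H37Rv carrying pFCA-luxAB was adapted to low oxygen by gradual self-depletion in a sealed, slowly stirred flask. It was then exposed to compounds for 10 days under anaerobic conditions. Cultures recovered for 28 h in ambient oxygen before n-decanal substrate was added and luminescence read. MIC was the lowest concentration giving a 90% reduction in luminescence versus untreated controls.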

Row | SMILES | MIC90 [µg/mL]
31 | O=C1c2ccc(Cl)cc2-n2c1nc1ccccc1c2=O | > 50
32 | O=C1c2cc(Cl)ccc2-n2c1nc1ncccc1c2=O | 1.4 (≈ 4.94 µM)
33 | O=C1c2cc(Br)ccc2-n2c1nc1ccncc1c2=O | > 50

target: CYP2C19 (Homo sapiens, UniProt P33261); assay: Inhibition of human recombinant CYP2C19 at 10 uM incubated for 60 mins at 37 degC using 3-cyano-7-ethoxycoumarin substrate; assay type: ADME; settings: recombinant CYP2C19, probe 3-cyano-7-ethoxycoumarin
Sequence (P33261 whole entry): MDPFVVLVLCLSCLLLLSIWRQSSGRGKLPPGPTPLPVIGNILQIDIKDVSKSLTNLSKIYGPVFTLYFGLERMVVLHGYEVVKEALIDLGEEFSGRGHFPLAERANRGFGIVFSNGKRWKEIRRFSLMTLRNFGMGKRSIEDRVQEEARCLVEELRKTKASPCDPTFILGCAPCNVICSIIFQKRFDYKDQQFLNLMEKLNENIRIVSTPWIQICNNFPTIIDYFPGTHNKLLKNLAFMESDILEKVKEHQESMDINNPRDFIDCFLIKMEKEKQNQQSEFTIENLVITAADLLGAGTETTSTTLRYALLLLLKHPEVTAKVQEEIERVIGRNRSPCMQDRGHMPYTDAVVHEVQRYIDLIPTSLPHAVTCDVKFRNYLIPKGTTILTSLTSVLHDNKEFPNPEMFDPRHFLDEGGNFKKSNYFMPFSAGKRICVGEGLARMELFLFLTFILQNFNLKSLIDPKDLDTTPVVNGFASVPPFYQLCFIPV

Row | SMILES | inhibition at 1 h, 10 µM [%]
34 | O=C1c2ccc(Cl)cc2-n2c1nc1ccccc1c2=O | 4
35 | O=C1c2cc(Cl)ccc2-n2c1nc1ncccc1c2=O | 67
36 | O=C1c2cc(Br)ccc2-n2c1nc1ccncc1c2=O | 16

test system: Mycobacterium tuberculosis; assay: Antitubercular activity against Mycobacterium tuberculosis H37Rv incubated at 37 degC for 7 days by microplate alamar blue assay; assay type: functional; settings: not given
How it was run: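 Mtb H37Rv was grown in 7H9 broth with glycerol, Casitone, 10% OADC and 0.05% Tween 80 to OD600 0.4. Compounds were 2-fold serially diluted from DMSO stocks in 7H9, and wells were inoculated at 2 × 10⁵ CFU/mL. After 7 days at 37 °C, Alamar Blue was added and read after a further 24 h. MIC was the lowest concentration preventing the blue-to-pink change.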

Row | SMILES | MBC90 [µg/mL]
37 | O=C1c2ccc(Cl)cc2-n2c1nc1ccccc1c2=O | 0.5 (≈ 1.77 µM)
38 | O=C1c2cc(Cl)ccc2-n2c1nc1ncccc1c2=O | 0.25 (≈ 0.881 µM)
39 | O=C1c2cc(Br)ccc2-n2c1nc1ccncc1c2=O | 0.25 (≈ 0.762 µM)

same assay, conditions: Mycobacterium tuberculosis, H37Rv, 168 h

Row | SMILES | MIC [µg/mL]
40 | O=C1c2ccc(Cl)cc2-n2c1nc1ccccc1c2=O | 0.25 (≈ 0.884 µM)
41 | O=C1c2cc(Cl)ccc2-n2c1nc1ncccc1c2=O | 0.125 (≈ 0.441 µM)
42 | O=C1c2cc(Br)ccc2-n2c1nc1ccncc1c2=O | 1 (≈ 3.05 µM)

test system: not listed separately; assay: Permeability across basolateral to apical side in human Caco2 cells incubated for 1 hr at 37 degC by HPLC-MS/MS method; assay type: ADME, cell-based; settings: Caco-2

Row | SMILES | Papp B→A at 1 h [×10⁻⁶ cm/s]
43 | O=C1c2ccc(Cl)cc2-n2c1nc1ccccc1c2=O | 0.1
44 | O=C1c2cc(Cl)ccc2-n2c1nc1ncccc1c2=O | 44

test system: not listed separately; assay: Efflux ratio in human Caco2 cells incubated for 1 hr at 37 degC by HPLC-MS/MS method; assay type: ADME, cell-based; settings: Caco-2

Row | SMILES | efflux ratio at 1 h
45 | O=C1c2cc(Cl)ccc2-n2c1nc1ncccc1c2=O | > 1
